≈ marks a conversion by molar mass, not a printed value. Calls of active or inactive are those of the source. No cut-off for these calls is given here.

The test system of series [1] is Escherichia coli. Nature of the series: Antibacterial activity against Escherichia coli ATCC 9637 after 16 hrs by microtiter broth dilution method. The following applies: W. The class given is functional.
In series [2] the test system is Pseudomonas aeruginosa. Nature of the series: Antibacterial activity against Pseudomonas aeruginosa ATCC BAA-427 after 16 hrs by microtiter broth dilution method. The following applies: ATCC BAA-427, 16 h. The class given is functional.
Series [3] concerns Staphylococcus aureus. Nature of the series: Antibacterial activity against Staphylococcus aureus ATCC 25923 after 16 hrs by microtiter broth dilution method. The class given is functional. The following applies: ATCC 25923, 16 h.
Series [4] concerns Staphylococcus aureus. Nature of the series: Antibacterial activity against methicillin-resistant Staphylococcus aureus ATCC 700699 after 16 hrs by microtiter broth dilution method. In kind it is functional. The following applies: ATCC 700699, 16 h.
For series [5], the system named is Staphylococcus aureus. Nature of the series: Antibacterial activity against […] Staphylococcus aureus ATCC 29213 after 16 hrs by microtiter broth dilution method. The class given is functional. The following applies: ATCC 29213, 16 h.
Series [6] deals with Staphylococcus aureus. As to the kind of experiment: Antibacterial activity against methicillin/gentamicin-resistant Staphylococcus aureus ATCC 33592 after 16 hrs by microtiter broth dilution method. The class given is functional. The note with it: ATCC 33592, 16 h.
Series [7] concerns Klebsiella pneumoniae. As to the kind of experiment: Antibacterial activity against Klebsiella pneumoniae ATCC 27736 after 16 hrs by microtiter broth dilution method. The note with it: ATCC 27736, 16 h. In kind it is functional.
Series [8] deals with Candida albicans. As to the kind of experiment: Antifungal activity against Candida albicans after 16 hrs by microtiter broth dilution method. The class given is functional.
The subject of series [9] is Cryptococcus neoformans. As to the kind of experiment: Antifungal activity against Cryptococcus neoformans after 16 hrs by microtiter broth dilution method. In kind it is functional.
Series [10] has as its system Sporothrix schenckii. Nature of the series: Antifungal activity against Sporothrix schenckii after 16 hrs by microtiter broth dilution method. The class given is functional.
The subject of series [11] is Trichophyton mentagrophytes. Nature of the series: Antifungal activity against Trichophyton mentagrophytes after 16 hrs by microtiter broth dilution method. The class given is functional.
The test system of series [12] is Aspergillus fumigatus. Nature of the series: Antifungal activity against Aspergillus fumigatus after 16 hrs by microtiter broth dilution method. In kind it is functional.
Series [13] relates to Candida parapsilosis. Nature of the series: Antifungal activity against Candida parapsilosis ATCC 22019 after 16 hrs by microtiter broth dilution method. The class given is functional. The following applies: Lodderomyces parapsilosis, ATCC 22019, 16 h.
The test system of series [14] is L929. As to the kind of experiment: Cytotoxicity against mouse L929 cells assessed as cell viability at <= MIC by MTT assay. The class given is cell-based. The essentials:
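Mouse fibroblast L929 cells were exposed to the compound. Viability was read by MTT conversion to blue formazan, measured at 550 nm.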

For series [15], the system named is L929. As to the kind of experiment: Cytotoxicity against mouse L929 cells assessed as induction of morphological changes at 1 x MIC after 24 hrs by Giemsa staining-based phase contrast microscopic analysis. In kind it is cell-based. The following applies: l929, 24 h. The essentials: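 L929 fibroblasts were incubated with the compound for 24 h, then Giemsa-stained. Morphology was compared with untreated control cells under phase contrast microscopy for appearance, transparency and attachment to the well surface.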

A short description of series [16]: Hemolytic activity in human RBC at 100 ug/ml after 1 hr. The following applies: erythrocyte.
Series [17] relates to Staphylococcus aureus. As to the kind of experiment: Antibacterial activity against […] Staphylococcus aureus ATCC 29213 assessed as reduction in log10CFU at 1x MIC and 10x MIC measured at 24 hrs relative to control. In kind it is functional. The essentials: (§1)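 Aliquots were taken at regular time points and plated for CFU counts. Reduction in log10 CFU was taken against a no-drug control.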

In series [18] the test system is Staphylococcus aureus. As to the kind of experiment: Antibacterial activity against […] Staphylococcus aureus ATCC 29213 assessed as reduction in log10CFU measured at 24 hrs. In kind it is functional, organism-based. The essentials:
as §1

The subject of series [19] is Staphylococcus aureus. As to the kind of experiment: Antibacterial activity against […] Staphylococcus aureus ATCC 29213 in neutropenic BALB/C mouse septicemia model assessed as increase in mouse survival at 15 mg/kg, ip administered twice at 3 hrs interval. The class given is functional, organism-based.
For series [20], the system named is Staphylococcus aureus. Nature of the series: Antibacterial activity against […] Staphylococcus aureus ATCC 29213 in neutropenic BALB/C mouse septicemia model assessed as reduction in bacterial burden in spleen at 15 mg/kg, ip administered twice at 3 hrs interval measured after 24 hrs. The class given is functional, organism-based. The essentials: (§2)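 BALB/c mice were made neutropenic with cyclophosphamide (150 mg/kg) and then infected intraperitoneally with S. aureus ATCC 29213. From 3 h post-infection, compound was injected at 15 mg/kg twice, 3 h apart. At 24 h, spleen, kidney and liver were crushed and plated on TH plates for CFU. Data from three independent experiments were pooled; P by ANOVA on ranks.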

Series [21] concerns Staphylococcus aureus. Nature of the series: Antibacterial activity against […] Staphylococcus aureus ATCC 29213 in neutropenic BALB/C mouse septicemia model assessed as reduction in bacterial burden in liver at 15 mg/kg, ip administered twice at 3 hrs interval measured after 24 hrs. The class given is functional, organism-based. The essentials:
as §2

In series [22] the test system is Staphylococcus aureus. As to the kind of experiment: Antibacterial activity against […] Staphylococcus aureus ATCC 29213 in neutropenic BALB/C mouse septicemia model assessed as reduction in bacterial burden in kidney at 15 mg/kg, ip administered twice at 3 hrs interval measured after 24 hrs. The class given is functional, organism-based. The essentials: as §2

For the compound `CCOC(=O)c1csc(/N=C/c2cc(/C=C/C(=O)c3ccc(C)cc3)cc(C(C)(C)C)c2O)n1`, the MIC in series [1] is greater than 105 µM; in series [2], greater than 105 µM; in series [3] it was 6.5 µM (≈ 3.1 µg/mL); in [4], 13.1 µM (≈ 6.24 µg/mL); in series [5], 6.5 µM (≈ 3.1 µg/mL); in series [6], 3.3 µM (≈ 1.57 µg/mL). The minimum inhibitory concentration (MIC) in series [7], in [8], in series [9], in [10], in series [11] and in [12] was greater than 105 µM each time. The same compound registered an MIC in [13] greater than 105 µM. The Activity entry in [14], in series [15] and in series [16] was “Non-toxic” in each case.

Regarding `C[C@H]1COc2c(N3CCN(C)CC3)c(F)cc3c(=O)c(C(=O)O)cn1c23`, the result in series [17] was Active.

Take `COc1ccc(-c2csc(/N=C/c3cc(/C=C/C(=O)c4ccc(C)cc4)cc(C(C)(C)C)c3O)n2)cc1OC`: the MIC in series [1] was greater than 92.5 µM; in series [2] it was greater than 92.5 µM; in series [3] it was 5.8 µM (≈ 3.14 µg/mL); in series [4] it was 11.6 µM (≈ 6.27 µg/mL); in series [5] it was 5.8 µM (≈ 3.14 µg/mL); in series [6] it was 1.4 µM (≈ 0.757 µg/mL). Further, the minimal inhibitory concentration (MIC) in series [7], in series [8], in series [9], in series [10], in series [11] and in series [12] was greater than 92.5 µM in each case. Moreover, in series [13], the minimal inhibitory concentration (MIC) is greater than 92.5 µM. Further, the Activity entry in [14] is “Non-toxic”; in series [15], “Non-toxic”; in [17] it was 10 log10CFU/ml; in series [18], “Dose-dependent effect”; in series [16] it was “Non-toxic”. The outcome in series [19], in [20] and in series [21] was Active. For the same compound, the result in series [22] was inactive.

As for `CCOC(=O)c1csc(/N=C/c2cc(/C=C/C(=O)c3ccc(OC)cc3)cc(C(C)(C)C)c2O)n1`, the minimal inhibitory concentration (MIC) in [1] is greater than 102 µM; in [2], greater than 102 µM; in series [3] it was 12.7 µM (≈ 6.26 µg/mL); in series [4], 12.7 µM (≈ 6.26 µg/mL); in [5], 12.7 µM (≈ 6.26 µg/mL); in series [6], 3.2 µM (≈ 1.58 µg/mL). For the same compound, the MIC in [7], in series [8], in series [9], in [10], in [11] and in series [12] was greater than 102 µM each time. Besides, the minimal inhibitory concentration (MIC) in series [13] was greater than 102 µM. Besides, the Activity entry in series [16] is “Non-toxic”.

Regarding `CCCc1cc(/C=C/C(=O)c2ccco2)cc(/C=N/c2nc(C(=O)OCC)cs2)c1O`, the MIC is greater than 102 µM in series [1]; greater than 102 µM in [2]; 51.2 µM (≈ 22.5 µg/mL) in series [3]; 51.2 µM (≈ 22.5 µg/mL) in [4]; 51.2 µM (≈ 22.5 µg/mL) in series [5]; 51.2 µM (≈ 22.5 µg/mL) in series [6]. Moreover, the minimum inhibitory concentration (MIC) in [7], in series [8], in [9], in series [10], in [11] and in [12] was greater than 102 µM in each case. The compound further showed a minimum inhibitory concentration (MIC) in series [13] greater than 102 µM. Moreover, the Activity result in [16] is “Non-toxic”.

These data come from ChEMBL document CHEMBL3608288, “Novel Chalcone-Thiazole Hybrids as Potent Inhibitors of Drug Resistant Staphylococcus aureus” (ACS Med Chem Lett, 2015).
